Hits are enriched below; roughly 2.1% of the tested compounds scored in any of these assays.
MC4R ag barr – MC4R agonists recruiting beta-arrestin, primary screen, cell-based, luminescence, agonist arm of biased-ligand search; Melanocortin receptor 4 (Homo sapiens), P32245; U2OS MC4R beta-arrestin complementation; percent of melanotan II response, DMSO zero; activation, % at 8.9 µM; 360,000 tested, 0.98% active; AID 540308, 2011;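 active = activation above a per-plate cutoff, the mean activation of sample wells on that plate plus 3 SD, cut at about 8% in these data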
Target sequence (P32245 whole entry, looked up): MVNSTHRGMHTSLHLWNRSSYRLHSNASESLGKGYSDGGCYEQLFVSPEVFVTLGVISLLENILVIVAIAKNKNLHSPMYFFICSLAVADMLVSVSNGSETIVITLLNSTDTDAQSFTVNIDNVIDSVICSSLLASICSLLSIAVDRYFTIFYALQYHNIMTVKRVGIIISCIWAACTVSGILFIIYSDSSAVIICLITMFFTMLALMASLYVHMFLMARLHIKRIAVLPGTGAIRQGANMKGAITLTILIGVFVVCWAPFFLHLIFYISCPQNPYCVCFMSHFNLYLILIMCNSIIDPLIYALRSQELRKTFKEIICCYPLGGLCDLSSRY
MIN6 prolif – inducers of MIN6 beta-cell proliferation, primary screen, ATP luminescence, uHTS; MIN6 cells proliferation, ATPlite luminescence, 48 h; cells starved in 0.2% serum; 100% = growth in 10% serum; proliferation, % at 10 µM; 330,000 tested, 0.29% active;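 active = compounds whose signal lies at least 3.5 SD above the mean of all wells on their plate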
TLR9-MyD88 block – inhibitors of TLR9-MyD88 association in cells, primary screen, cell-based, CHO, BLA complementation, fluorescence | AID 504734, 2011 | inhibition, % at 4.98 µM | 340,000 tested, 0.21% active | CCF4 FRET ratio;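 active = inhibition above the mean over all tested compounds plus 3 SD, cut at about 21% in these data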
NOD2 RIPK2 PPI – NOD2-RIPK2 binding disruptors in cells, primary screen, fluorescence, CHO cells, BLA complementation. AID 624267, 2012. CCF4 ratio. Receptor-interacting serine/threonine-protein kinase 2 (Homo sapiens), O43353. inhibition, % at 4.98 µM. 360,000 tested, 0.38% active; in the data active = inhibition above about 21%
TLR4-MyD88 BLA – inhibitors of TLR4-MyD88 association in cells, primary screen, cell-based, HeLa CL3-4, BLA complementation, FRET ratio; HeLa CL3-4 TLR4/MyD88 BLA complementation; inhibition, % at 8.4 µM; 200,000 tested, 0.18% active; AID 861, 2007; in the data active = inhibition above about 25%
MC4R antagonist – MC4R antagonists of cAMP signaling, primary screen, cell-based, TR-FRET, antagonist arm of biased-ligand search; Melanocortin receptor 4 (Homo sapiens), P32245; MC4R-expressing cells, MTII-stimulated cAMP, LANCE TR-FRET; inhibition, % at 6.5 µM; 360,000 tested, 0.48% active;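 active = inhibition above its plate's cutoff, the mean of tested wells on that plate plus 3 SD, cut at about 29% in these data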
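system = U2OS cells with stable human MC4R expression | also added = Melanotan II challenge after compound preincubation | dosing = one concentration, 6.5 µM nominal | incubation = compound 30 min, challenge 1 h, detection 1 h | measured by = TR-FRET with Eu-cAMP and labeled anti-cAMP, 671 nm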
U2OS cAMP counter – nonselective cAMP signaling inhibitors, parental cells, counter-screen for MC4R biased antagonist project, cell-based, TR-FRET, U2OS, forskolin, triplicate; 1,600 tested, 26% active; AID 602193, 2012; inhibition, % at 6.5 µM; LANCE TR-FRET; shares compounds with MC4R antagonist;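 active = mean inhibition over triplicates above the low-control well mean plus 3 SD, set per campaign, cut at about 13% in these data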;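 note: signal is single emission at 671 nm which falls as cellular cAMP rises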
MC4R cAMP antag – MC4R cAMP antagonists, retest, confirmation, cell-based, TR-FRET; shares compounds with MC4R antagonist; 1,600 tested, 27% active; MC4R-expressing cells, MTII-stimulated cAMP; inhibition, % at 6.5 µM; in the data active = inhibition above about 29%
Numbers stand for hits; - = inactive; . = no result shown; ! = not active in a repeat.

SMILES	MC4R ag barr	MIN6 prolif	TLR9-MyD88 block	NOD2 RIPK2 PPI	TLR4-MyD88 BLA	MC4R antagonist	U2OS cAMP counter	MC4R cAMP antag
Cc1ccc(Cn2ncc(Cl)c(Cl)c2=O)cc1	-	-	-	-	-	49	33	50
COc1cc(NC(=O)c2csc(-c3ccncc3)n2)cc(C(=O)Nc2cccc(C(F)(F)F)c2)c1	-	-	-	-	.	39!	-	-
COc1ccc(CNC(=O)C(C)N2C(=O)NC(c3ccccc3)(c3ccccc3)C2=O)cc1 (centres undefined)	-	-	-	-	.	-	.	.
CCOC(=O)c1c(C)[nH]c(C(=O)OCC(=O)NCc2ccc(OC)c(OC)c2)c1C	-	-	-	-	.	-	.	.
N#CCSc1ccccc1NC(=O)CN1C(=O)C2CC=CCC2C1=O (centres undefined)	-	-	-	-	.	-	.	.
CCOC(=O)CNC(=S)N(CCCN1CCCCCC1)Cc1cccs1	-	-	-	-	-	33.9	-	-
O=C(NC1CCCCC1)c1nn2c(C(F)(F)F)cc(-c3ccco3)nc2c1Br	-	-	-	-	-	-	.	.
CC(=O)c1nn(-c2cccc(Br)c2)cc1C(=O)c1ccc2ccccc2c1	-	-	-	-	-	-	.	.
CCCCC(=O)Nc1ccc(C(=O)N(CC)c2ccccc2C)cc1	-	-	-	-	-	30	-	-
COc1cc(NC(=O)c2cc(-c3ccco3)on2)c(OC)cc1Cl	-	-	-	-	-	-	.	.
CCN1C(=O)C2(C(C(=O)c3cc4ccccc4o3)=C(O)C(=O)N2CCCN2CCOCC2)c2ccccc21 (centres undefined)	-	-	-	-	.	42	22	50
C[C@H]1Cn2cnc(C(=O)Nc3ccccc3)c2C(=O)N1	-	.	-	-	.	31	-	-
CC(C)Cn1c(CN2CCN(c3ccccc3F)CC2)nc2c1c(=O)[nH]c(=O)n2C	-	-	-	-	-	29	-	-
CCN(C(=O)c1ccc(NC(C)=O)cc1)c1ccccc1C	-	-	-	-	-	-	.	.
CCOc1ccccc1NC(=O)COC(=O)C(CC(C)C)N1C(=O)C2CC=CCC2C1=O (centres undefined)	-	-	-	-	-	-	.	.
Cc1ccc(S(=O)(=O)NCC(=O)OCC(=O)c2cccs2)cc1	-	-	-	-	-	38	-	-
Cc1ccc(S(=O)(=O)NCC(=O)OCC(=O)NC(=O)c2cccn2C)cc1	-	-	-	-	-	34	26	40
CCOc1ccc(C(=O)CCN2CCCCC2)cc1	-	-	-	-	-	-	.	.
COc1ccccc1NC(=O)Cn1ncc2c1-c1ccccc1OC2	-	-	-	-	-	-	.	.
O=C(NCc1ccccc1)c1c(Cl)nc(Cl)c(Cl)c1Cl	-	-	-	-	.	64	45	64
CC(C)(C)OC(=O)N[C@@H](Cc1ccccc1)c1nnc(S(=O)(=O)Cc2ccccc2)o1	.	-	.	.	-	.	.	.
Cc1ccccc1N(C(=O)c1snc(C(N)=O)c1N)C(C(=O)NCc1ccccc1)c1ccc(O)cc1 (centres undefined)	-	-	-	-	.	-	.	.
COc1ccc(/C=C/C(=O)c2cc(Br)ccc2OC(=O)c2ccco2)cc1OC	-	-	-	-	-	-	.	.
Cc1ccc(NC(=O)COc2ccccc2C(=O)Nc2ccccc2)cc1Cl	-	-	-	-	-	-	.	.
O=C(c1c(F)c(F)c(F)c(F)c1F)N1CCc2ccccc21	-	-	-	-	-	33	17	-
SMILES	MC4R ag barr	MIN6 prolif	TLR9-MyD88 block	NOD2 RIPK2 PPI	TLR4-MyD88 BLA	MC4R antagonist	U2OS cAMP counter	MC4R cAMP antag
CC(=O)c1ccc(S(=O)(=O)NC2CCCCCCC2)cc1	-	-	-	-	.	35	-	-
NS(=O)(=O)c1ccc(NC(=O)COC(=O)c2ncc(Cl)c(Cl)c2Cl)cc1	-	-	-	-	.	32	-	29
Cc1onc(-c2c(F)cccc2Cl)c1C(=O)Nc1ccc(Cl)c(S(=O)(=O)N(C)C)c1	-	-	-	-	.	-	.	.
CC(=O)OCCN(C)c1cc(SC(C)C)c2nonc2c1[N+](=O)[O-]	-	-	-	-	-	-	.	.
COC(=O)c1c(N2C(=O)[C@H]3[C@@H](C2=O)[C@]2(C(=O)Nc4c2ccc(C)c4C)N2CCC[C@@H]32)sc(C)c1C	-	-	-	-	-	33	-	-
Nc1sc2c(c1C(=O)NC1CC1)CCCC2	-	-	-	-	.	-	.	.
O=C(COC(=O)c1ccc(NS(=O)(=O)c2cccs2)cc1O)Nc1nc2ccccc2s1	-	-	-	-	-	31	-	-
CCSc1nnc(-c2ccccc2SC)o1	-	-	-	-	-	30	-	-
O=C(OCC(=O)N1CCCC1=O)c1ncc(Cl)c(Cl)c1Cl	-	-	-	-	.	31	-	-
O=C(NNC(=O)c1ccccc1F)c1cccc(-n2cccc2)c1	-	-	-	-	.	-	.	.
CN1C(=O)C(N=Nc2ccccc2C(=O)O)N(C)C1=S (centres undefined)	-	-	-	-	-	-	.	.
O=S(=O)(c1cnc(Cl)c(Cl)c1)N1CCc2ccccc21	-	-	-	-	.	-	.	.
Cc1ccc(NCC(=O)N=Nc2c(O)[nH]c3ccc([N+](=O)[O-])cc23)cc1	.	-	.	.	.	.	.	.
Cc1ccc(C(C)C)c(OCC(=O)Nc2sc3c(c2C#N)CC(C)(C)NC3(C)C)c1	-	-	-	-	.	-	.	.
O=C(CCCOc1ccc(Br)cc1)NNC(=O)c1ccncc1	-	-	-	-	.	-	.	.
COc1cccc(OC)c1C(=O)NC(=O)Nc1c(C)cccc1C	-	-	-	-	.	29	-	-
COc1ccccc1OCC(=O)Nc1sc2c(c1C(N)=O)CCC2	-	-	-	-	.	-	.	.

Source: PubChem BioAssay (several laboratories)
